According to ChEMBL document CHEMBL4689842, “EUbOPEN Chemogenomics Library wave 1” (2021):

Test system: U2OS
Assay: Multiplex assay against U2OS
Format: toxicity, cell-based
Details: human
How it was run: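 Compound was added to live cells that had been stained at seeding with Hoechst33342, BioTracker Green Microtubule Cytoskeleton Dye, MitoTracker Red and Annexin V Alexa Fluor 680, and imaging followed on a CQ1 microscope at 37°C and 5% CO2. CellPathfinder machine-learning gating divided cells into Hoechst high-intensity objects or normal cells, normal cells into healthy, pyknosed or fragmented nuclei, and pyknosed cells into mitotic or apoptotic. Tubulin, mitochondrial-mass and membrane-permeability phenotypes are per cents of healthy-nucleus cells.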

[1] = 12 h, 1 µM, compound concentration 1 uM, replicate 1
[2] = 12 h, 1 µM, compound concentration 1 uM, replicate 2
[3] = 12 h, 10 µM, compound concentration 10 uM, replicate 1
[4] = 12 h, 10 µM, compound concentration 10 uM, replicate 2
[5] = 24 h, 1 µM, compound concentration 1 uM, replicate 1
[6] = 24 h, 1 µM, compound concentration 1 uM, replicate 2
[7] = 24 h, 10 µM, compound concentration 10 uM, replicate 1
[8] = 24 h, 10 µM, compound concentration 10 uM, replicate 2
[9] = 48 h, 1 µM, compound concentration 1 uM, replicate 1
[10] = 48 h, 1 µM, compound concentration 1 uM, replicate 2
[11] = 48 h, 10 µM, compound concentration 10 uM, replicate 1
[12] = 48 h, 10 µM, compound concentration 10 uM, replicate 2

Structure (SMILES): C[C@]12CC[C@@H]3c4ccc(O)cc4CC[C@H]3[C@@H]1CC[C@@H]2O [ESTRADIOL]
- Population Apoptotic (%) [1]: 11%
- Population Fragmented Nuclei (%) [1]: 8%
- Population Healthy Nuclei (%) [1]: 82%
- Population Hoechst High Intensity Objects (%) [1]: 7%
- Population Membrane Permeable-Phenotype (%) [1]: 10%
- Population Mitochondria Different-Phenotype (%) [1]: 9%
- Population Mitotic Cells (%) [1]: 88%
- Population Normal (%) [1]: 92%
- Population Pyknosed Nuclei (%) [1]: 8%
- Population Tubulin-Different-Phenotype (%) [1]: 12%
- Total Cell Count [1]: 138
- Population Apoptotic (%) [2]: 50%
- Population Healthy Nuclei (%) [2]: 86%
- Population Hoechst High Intensity Objects (%) [2]: 5%
- Population Membrane Permeable-Phenotype (%) [2]: 4%
- Population Mitochondria Different-Phenotype (%) [2]: 8%
- Population Mitotic Cells (%) [2]: 50%
- Population Normal (%) [2]: 94%
- Population Pyknosed Nuclei (%) [2]: 5%
- Population Tubulin-Different-Phenotype (%) [2]: 14%
- Total Cell Count [2]: 80
- Population Apoptotic (%) [3]: 30%
- Population Fragmented Nuclei (%) [3]: 5%
- Population Healthy Nuclei (%) [3]: 82%
- Population Hoechst High Intensity Objects (%) [3]: 4%
- Population Membrane Permeable-Phenotype (%) [3]: 6%
- Population Mitochondria Different-Phenotype (%) [3]: 7%
- Population Mitotic Cells (%) [3]: 70%
- Population Normal (%) [3]: 95%
- Population Pyknosed Nuclei (%) [3]: 11%
- Population Tubulin-Different-Phenotype (%) [3]: 14%
- Total Cell Count [3]: 113
- Population Apoptotic (%) [4]: 25%
- Population Fragmented Nuclei (%) [4]: 9%
- Population Healthy Nuclei (%) [4]: 77%
- Population Hoechst High Intensity Objects (%) [4]: 8%
- Population Membrane Permeable-Phenotype (%) [4]: 4%
- Population Mitochondria Different-Phenotype (%) [4]: 12%
- Population Mitotic Cells (%) [4]: 75%
- Population Normal (%) [4]: 91%
- Population Pyknosed Nuclei (%) [4]: 12%
- Population Tubulin-Different-Phenotype (%) [4]: 25%
- Total Cell Count [4]: 76
- Population Apoptotic (%) [5]: 0%
- Population Fragmented Nuclei (%) [5]: 7%
- Population Healthy Nuclei (%) [5]: 87%
- Population Hoechst High Intensity Objects (%) [5]: 5%
- Population Membrane Permeable-Phenotype (%) [5]: 6%
- Population Mitochondria Different-Phenotype (%) [5]: 6%
- Population Mitotic Cells (%) [5]: 100%
- Population Normal (%) [5]: 94%
- Population Pyknosed Nuclei (%) [5]: 5%
- Population Tubulin-Different-Phenotype (%) [5]: 15%
- Total Cell Count [5]: 140
- Population Apoptotic (%) [6]: 50%
- Population Fragmented Nuclei (%) [6]: 4%
- Population Healthy Nuclei (%) [6]: 89%
- Population Hoechst High Intensity Objects (%) [6]: 3%
- Population Membrane Permeable-Phenotype (%) [6]: 4%
- Population Mitochondria Different-Phenotype (%) [6]: 9%
- Population Mitotic Cells (%) [6]: 50%
- Population Normal (%) [6]: 96%
- Population Pyknosed Nuclei (%) [6]: 6%
- Population Tubulin-Different-Phenotype (%) [6]: 14%
- Total Cell Count [6]: 82
- Population Apoptotic (%) [7]: 21%
- Population Fragmented Nuclei (%) [7]: 7%
- Population Healthy Nuclei (%) [7]: 79%
- Population Membrane Permeable-Phenotype (%) [7]: 2%
- Population Mitotic Cells (%) [7]: 78%
- Population Pyknosed Nuclei (%) [7]: 12%
- Population Tubulin-Different-Phenotype (%) [7]: 12%
- Total Cell Count [7]: 140
- Population Apoptotic (%) [8]: 30%
- Population Fragmented Nuclei (%) [8]: 18%
- Population Healthy Nuclei (%) [8]: 68%
- Population Hoechst High Intensity Objects (%) [8]: 3%
- Population Membrane Permeable-Phenotype (%) [8]: 5%
- Population Mitochondria Different-Phenotype (%) [8]: 11%
- Population Mitotic Cells (%) [8]: 70%
- Population Normal (%) [8]: 96%
- Population Pyknosed Nuclei (%) [8]: 13%
- Population Tubulin-Different-Phenotype (%) [8]: 43%
- Population Apoptotic (%) [9]: 31%
- Population Hoechst High Intensity Objects (%) [9]: 1%
- Population Membrane Permeable-Phenotype (%) [9]: 2%
- Population Mitotic Cells (%) [9]: 68%
- Population Normal (%) [9]: 98%
- Population Tubulin-Different-Phenotype (%) [9]: 15%
- Total Cell Count [9]: 138
- Population Apoptotic (%) [10]: 18%
- Population Fragmented Nuclei (%) [10]: 5%
- Population Healthy Nuclei (%) [10]: 86%
- Population Hoechst High Intensity Objects (%) [10]: 2%
- Population Membrane Permeable-Phenotype (%) [10]: 12%
- Population Mitochondria Different-Phenotype (%) [10]: 14%
- Population Mitotic Cells (%) [10]: 81%
- Population Normal (%) [10]: 97%
- Population Pyknosed Nuclei (%) [10]: 7%
- Population Tubulin-Different-Phenotype (%) [10]: 17%
- Total Cell Count [10]: 90
- Population Apoptotic (%) [11]: 34%
- Population Fragmented Nuclei (%) [11]: 8%
- Population Healthy Nuclei (%) [11]: 81%
- Population Membrane Permeable-Phenotype (%) [11]: 2%
- Population Mitochondria Different-Phenotype (%) [11]: 19%
- Population Mitotic Cells (%) [11]: 65%
- Population Tubulin-Different-Phenotype (%) [11]: 12%
- Population Apoptotic (%) [12]: 72%
- Population Fragmented Nuclei (%) [12]: 13%
- Population Healthy Nuclei (%) [12]: 76%
- Population Hoechst High Intensity Objects (%) [12]: 2%
- Population Membrane Permeable-Phenotype (%) [12]: 17%
- Population Mitochondria Different-Phenotype (%) [12]: 13%
- Population Mitotic Cells (%) [12]: 27%
- Population Normal (%) [12]: 97%
- Population Pyknosed Nuclei (%) [12]: 10%
- Population Tubulin-Different-Phenotype (%) [12]: 57%
- Total Cell Count [12]: 157
